The record followed here is PubChem BioAssay.

Calls of active or inactive are those of the source.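 How the source made its calls, unless noted: active means visually confirmed hit in the image check and inhibition above 20%; inconclusive means visually confirmed hit but inhibition not above 20%; inactive means no visual hit in the image check.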

A short description of assay [1]: inhibitors of TNFa-induced NFkB p65 translocation, primary screen, imaging, HUVEC, MLSMR starter and 10KST1 sets (AID 438;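 active means inhibition above 20% together with a positive visual image hit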;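 further: compound added about 3h40 before a 20 min TNFalpha stimulation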;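 on inhibition: signal is the nuclear over cytoplasmic p65 intensity ratio per well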). To be noted: HUVEC TNFa-induced p65 nuclear translocation; cell count: measured here: nuclei count (cytotoxicity indicator), at 2.08 µM; inhibition: at 2 µM, stronger effect = higher value, 0% TNFa-plus-vehicle, 100% no-TNFa wells.
A short description of assay [2]: reduction of polyQ htt aggregates in cells – imaging, exon1htt(103Q)mCFP cells, high-content imaging, primary screen (AID 483;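 active means visual image review flags a hit and inhibition of aggregation exceeds 20%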;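 further: compound exposure lasted 3 days before fixation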;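 on nuclei count: percent of the per-plate median nuclei count of sample wells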). To be noted: exon1htt(103Q)mCFP cell line, aggregate imaging, at 2 µM; inhibition of aggregation: stronger effect = higher value; nuclei count: measured here: cell count, toxicity.
The nature of assay [3]: endothelial E-selectin expression blockers – imaging, HUVEC, immunofluorescence, MLSMR starter and 10KST1 sets, primary screen (AID 487).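 On inhibition: signal is fraction of cell area covered by stained E-selectin grains.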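 On nuclei count: 100% = median nuclei count of all wells on the same plate.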 Particulars: HUVEC TNFalpha-induced E-selectin immunofluorescence imaging, at 2 µM; inhibition: stronger effect = higher value; nuclei count: measured here: cell number, toxicity.
Assay [4] concerns the target Voltage-gated potassium channel subunit beta-2 (Rattus norvegicus) (UniProt P62483). In words: inhibitors of rat Kvbeta2 reductase activity – biochemical, NADPH fluorescence, primary screen (AID 622;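 active means fluorescence slope higher than the sample average by over 3 SD, cut at about -0.22 in these data, passing the limit was not always enough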;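 further: slope of raw intensity against log time taken from 70 to 1610 s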). To be noted: recombinant KvBeta, 4-cyanobenzaldehyde reduction, at 10 µM, stronger effect = higher value.
For assay [5] the target is unchanged. In words: enhancers of rat Kvbeta2 NADPH turnover – biochemical, NADPH fluorescence, primary screen (AID 623;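 active means NADPH fluorescence slope more negative than the mean of all samples by about 3 SD, 99.7% confidence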;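 further: fluorescence intensity change per second fitted from 20 to 320 s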). To be noted: Recombinant KvBeta, NADPH fluorescence decrease slope, 10 min; at 10 µM; stronger effect = lower value.
Assay [6] concerns the target Muscarinic acetylcholine receptor M4 (Homo sapiens) (UniProt P08173). In words: M4-linked GIRK flux change, two-sided – cell-based, HEK293 M4/GIRK, thallium flux, BTC-AM, M4 allosteric agonist project, primary screen (AID 625;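 active means fluorescence slope after compound addition differing from the mean of all tested samples at 99.7% confidence, mostly higher but some lower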;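 further: thallium influx through GIRK channels coupled to M4 in HEK293 cells with BTC-AM dye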). To be noted: at 10 µM, actives lie on both sides. Summed up:
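System: HEK293 cells with M4 receptor and GIRK channels | Incubation: Cells overnight at 37 °C, BTC-AM loading 1 h, reads 2 min total | Technique: Kinetic BTC-AM fluorescence sampled at 1 Hz, 10 s pre-addition baseline | Measure: Post-addition slope, 15–24 s, of baseline-normalized fluorescence | Control set: Carbachol positive, DMSO negative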

Assay [7] can be described thus: blockers of RIG-like receptor reporter activation – cell-based, Sendai virus stimulus, luciferase, 10K MLSCN set, TLR/RLR signaling modifier project, primary screen (AID 602276;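 active means inhibition at or above 50% at 10 µM; inactive means inhibition below 50%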;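 further: firefly luciferase from ISG56 promoter only with Renilla not read in this screen; 0% = Sendai virus plus DMSO and 100% = medium plus DMSO without virus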). To be noted: HEK293 RL24 IRF3 luciferase reporter, at 10 µM, stronger effect = higher value.
The nature of assay [8]: TLR3 IRF3 reporter activation blockers – cell-based, poly I:C stimulus, luciferase, 10K MLSCN set, primary screen (AID 602277;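 active means inhibition of the reporter signal at or above 50%; inactive means inhibition below 50%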). To be noted: HEK293-TLR3 RL24 IRF3 luciferase reporter, at 10 µM, stronger effect = higher value.
Assay [9] deals with Alpha-2C adrenergic receptor (Homo sapiens) (UniProt P18825). Kind of assay: compounds altering alpha2C-coupled GIRK flux – cell-based, HEK293 alpha2C/GIRK1/2, thallium flux, primary screen (AID 624;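 active means fluorescence slope after compound addition differing from the mean of all screened samples at 99.7% confidence, in either direction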;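 further: slope of fluorescence ratio to pre-addition baseline per second over 15 to 24 s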). To be noted: thallium flux BTC fluorescence, at 10 µM, actives lie on both sides.
The nature of assay [10]: inhibitors of larval lipid processing in zebrafish, primary screen, whole organism, PED6 fluorescence, gall bladder and intestine (AID 686;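 active means a full or partial loss of lipid-probe fluorescence in the fish gall bladder, intestine or both, judged by eye; inactive means no fluorescence loss, or compound toxic to the fish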;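 further: larvae 5 to 7 days old with five fish per well; signal comes from phospholipase A2 cleavage of quenched PED6 carried via bile; overnight exposure to compound and PED6 before scoring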). Particulars: Zebrafish larvae PED6 lipid processing, fluorescence scoring; screened at 20 µM (by protocol). The essentials:
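Test system – live zebrafish larvae aged 5-7 days, whole organism · Buffer or medium – E3 fish medium · Reagent – quenched phospholipase substrate PED6, 100 nM final, ingested by larvae · Doses – 20 µM single dose · Incubation – overnight compound and PED6 incubation · Technique – visual fluorescence microscopy scoring of gall bladder, gut · Read-out basis – visual per-well fluorescence inhibition score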

Sequence of Voltage-gated potassium channel subunit beta-2 (Rattus norvegicus) (P62483 whole entry, looked up): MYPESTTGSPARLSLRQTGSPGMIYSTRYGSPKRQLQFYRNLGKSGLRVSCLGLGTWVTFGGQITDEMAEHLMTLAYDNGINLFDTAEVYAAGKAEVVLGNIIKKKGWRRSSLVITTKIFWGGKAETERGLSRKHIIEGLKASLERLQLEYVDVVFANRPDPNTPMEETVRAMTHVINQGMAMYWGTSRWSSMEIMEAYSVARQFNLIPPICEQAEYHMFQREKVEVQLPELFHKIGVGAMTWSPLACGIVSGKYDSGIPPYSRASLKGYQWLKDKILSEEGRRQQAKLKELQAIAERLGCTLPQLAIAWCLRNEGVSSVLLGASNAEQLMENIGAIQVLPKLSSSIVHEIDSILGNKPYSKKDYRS
Sequence of Muscarinic acetylcholine receptor M4 (Homo sapiens) (P08173 whole entry, looked up): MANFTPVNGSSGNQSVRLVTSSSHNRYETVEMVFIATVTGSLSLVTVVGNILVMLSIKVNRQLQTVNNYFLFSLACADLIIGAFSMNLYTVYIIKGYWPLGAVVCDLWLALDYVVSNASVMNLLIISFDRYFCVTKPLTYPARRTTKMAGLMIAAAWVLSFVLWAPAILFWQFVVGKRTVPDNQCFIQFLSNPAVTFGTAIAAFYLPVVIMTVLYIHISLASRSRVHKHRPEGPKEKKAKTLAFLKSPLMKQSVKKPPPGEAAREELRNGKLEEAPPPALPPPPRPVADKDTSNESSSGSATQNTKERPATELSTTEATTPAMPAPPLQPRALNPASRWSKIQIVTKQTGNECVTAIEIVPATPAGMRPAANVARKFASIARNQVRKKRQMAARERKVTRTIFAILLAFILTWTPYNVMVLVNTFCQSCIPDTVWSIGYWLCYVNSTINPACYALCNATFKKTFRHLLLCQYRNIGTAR
Sequence of Alpha-2C adrenergic receptor (Homo sapiens) (P18825 whole entry, looked up): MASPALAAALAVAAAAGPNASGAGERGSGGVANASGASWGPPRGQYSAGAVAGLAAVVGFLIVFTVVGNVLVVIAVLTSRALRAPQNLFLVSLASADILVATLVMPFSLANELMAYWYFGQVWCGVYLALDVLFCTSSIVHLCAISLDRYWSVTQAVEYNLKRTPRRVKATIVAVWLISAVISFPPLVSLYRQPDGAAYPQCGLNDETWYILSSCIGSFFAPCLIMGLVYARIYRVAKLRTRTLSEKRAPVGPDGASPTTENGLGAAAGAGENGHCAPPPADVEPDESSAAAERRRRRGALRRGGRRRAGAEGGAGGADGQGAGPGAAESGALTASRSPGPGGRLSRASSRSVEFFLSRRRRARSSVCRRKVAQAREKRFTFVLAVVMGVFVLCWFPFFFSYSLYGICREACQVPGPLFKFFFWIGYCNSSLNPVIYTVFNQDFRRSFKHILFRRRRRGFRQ

Regarding `Cc1cc(NC(=O)c2cc(-c3ccco3)on2)n(-c2ccccc2)n1`, in [1], the cell count turned out to be 326. The inhibition was 6.8% (inactive) in assay [1], -56.3% (inactive) in [3], 17.5% (inactive) in assay [7] and 12.9% (inactive) in assay [8]. Also, the inhibition of aggregation in [2] was 6.4% (inactive). The results for the nuclei count in [2] and in assay [3] were 105% and 121%, respectively. Moreover, the fluorescence slope in assay [4] was -0.466 (inactive); in assay [6] it was 0.00551 (inactive). Besides, in assay [5], the NADPH fluorescence slope is -2.4e-05 (inactive).
For `CCCCCC1NC(=O)NC1CCCCCC(=O)O` (stereo not given), the cell count in [1] came to 457. Moreover, the inhibition in assay [1] was 0% (inactive); in [3], -129% (inactive); in assay [7], 14.6% (inactive); in assay [8], 18.6% (inactive). Besides, the inhibition of aggregation in assay [2] was 11.7% (inactive). The nuclei count in assay [2] was determined as 103%; in [3], 123%. The fluorescence slope in assay [4] is -0.577 (inactive); in [6], 0.00606 (inactive). Also, the NADPH fluorescence slope in [5] is -5.6e-05 (inactive).
In the case of `COC(=O)C(C)Sc1nc2c(c(=O)n(C)c(=O)n2C)n1Cc1cccc(C)c1` (stereo not given), the cell count in [1] turned out to be 474. Besides, the inhibition is 3.8% (inactive) in assay [1], -27.3% (inactive) in assay [3], 18.9% (inactive) in assay [7] and 26.2% (inactive) in assay [8]. For the same molecule, in [2], the inhibition of aggregation was -2.4% (inactive). Moreover, the nuclei count in [2] was found to be 99.3%; in assay [3], 117%. For the same molecule, the fluorescence slope in [4] is -0.553 (inactive); in assay [6], 0.00598 (inactive). Besides, the NADPH fluorescence slope in [5] was -3.9e-05 (inactive).
Take `CCN(C(=O)c1ccnc(C(C)(C)C)c1)c1ccccc1`: the cell count in assay [1] is 334. For the same molecule, the inhibition was 4.4% (inactive) in assay [1], -63.1% (inactive) in assay [3], 13.6% (inactive) in assay [7] and 11.3% (inactive) in assay [8]. Further, the inhibition of aggregation in assay [2] was -6.8% (inactive). Also, the values for the nuclei count in [2] and in assay [3] were 99.8% and 128%, respectively. In addition, in [4], the fluorescence slope is -0.385 (inactive). Also, the NADPH fluorescence slope in assay [5] was -1.8e-05 (inactive). In [9], the slope is 0.0045 (inactive). In addition, the call in [10] was inactive.
Take `CCOC(=O)c1[nH]c(C)c(C(=O)Nc2ccc(C)c(Cl)c2)c1C`: the cell count in assay [1] was found to be 661. Also, the inhibition was 0.3% (inactive) in assay [1], -7.5% (inactive) in assay [3], 11.7% (inactive) in assay [7] and 11.2% (inactive) in [8]. Moreover, the inhibition of aggregation in assay [2] was -3.4% (inactive). The nuclei count in assay [2] was determined as 97.4%; in assay [3], 96.5%. Besides, the results for the fluorescence slope in assay [4] and in assay [6] were -0.446 (inactive) and 0.00769 (inactive), respectively. In addition, in assay [5], the NADPH fluorescence slope is 1.5e-05 (inactive).
As for `COc1ccc(CC(=O)NCc2cccs2)cc1`, the cell count in assay [1] amounted to 568. The inhibition in assay [1] is -20.6% (inactive); in assay [3], -83.1% (inactive); in [7], 31% (inactive); in assay [8] it was 16.3% (inactive). Further, the inhibition of aggregation in assay [2] is -32.4% (inactive). For the same molecule, the nuclei count in assay [2] amounted to 103%; in assay [3], 140%. Moreover, the fluorescence slope was -0.399 (inactive) in [4] and 0.0067 (inactive) in [6]. The NADPH fluorescence slope in [5] was 0.000126 (inactive).
Take `COCC(=O)N(Cc1ccccc1)c1ccccn1`: the cell count in [1] is 354. In addition, the inhibition in assay [1] is 4.9% (inactive); in assay [3], -58.3% (inactive); in assay [7], 11.8% (inactive); in [8], 14.7% (inactive). The inhibition of aggregation in [2] was 1.6% (inactive). The nuclei count was found to be 94.8% in assay [2] and 153% in [3]. The fluorescence slope in assay [4] is -0.599 (inactive); in assay [6] it was 0.00609 (inactive). Moreover, the NADPH fluorescence slope in assay [5] was -4.6e-05 (inactive).
`CC(=O)c1c(C)[nH]c(C(=O)NC2=NCCS2)c1C`: the cell count in [1] was 459. Also, the inhibition in [1] was -9.6% (inactive); in assay [3], 23.6% (inactive); in [7], -2.52% (inactive); in assay [8], -11.8% (inactive). Besides, the inhibition of aggregation in [2] was 15.8% (inactive). In addition, the figures for the nuclei count in assay [2] and in assay [3] were 61.1% and 95.2%, respectively. In addition, the fluorescence slope in [4] is -0.571 (inactive); in assay [6] it was 0.00678 (inactive). Moreover, in assay [5], the NADPH fluorescence slope was -1.9e-05 (inactive).
Consider `Cc1csc2nc3ccccc3c(=O)n12`, for which the cell count in assay [1] turned out to be 270. Besides, the inhibition was 3.9% (inactive) in [1], -48% (inactive) in assay [3], 4.9% (inactive) in [7] and -6.37% (inactive) in assay [8]. In addition, in [2], the inhibition of aggregation is -14.2% (inactive). Further, the nuclei count in assay [2] stood at 97.6%; in assay [3] it was 119%. The fluorescence slope in [4] was -0.579 (inactive); in assay [6], 0.00358 (inactive). The NADPH fluorescence slope in assay [5] is -1.2e-05 (inactive).
For the molecule `O=C(c1ccc(S(=O)(=O)N2CCOCC2)cc1)N1CCc2ccccc2C1`, in assay [1], the cell count came out at 401. Besides, the inhibition in assay [1] is -1% (inactive); in assay [3] it was -103% (inactive); in [7], 25.2% (inactive); in assay [8], 18.8% (inactive). In assay [2], the inhibition of aggregation was -27.5% (inactive). The results for the nuclei count in assay [2] and in assay [3] were 103% and 118%, respectively. Moreover, the fluorescence slope in assay [4] was -0.469 (inactive); in assay [6], 0.00485 (inactive). Moreover, in assay [5], the NADPH fluorescence slope is -1.3e-05 (inactive).
With `O=C(Cc1nn[nH]n1)NCCC1=CCCCC1`, the cell count in [1] was found to be 402. Moreover, the inhibition is 1.7% (inactive) in assay [1], -1.4% (inactive) in assay [3], 5.61% (inactive) in assay [7] and 18% (inactive) in assay [8]. The inhibition of aggregation in assay [2] was 2.5% (inactive). Moreover, the values for the nuclei count in assay [2] and in assay [3] were 99.7% and 113%, respectively. In addition, the fluorescence slope in [4] is -0.567 (inactive); in assay [6], 0.00606 (inactive). In addition, in [5], the NADPH fluorescence slope was -8.7e-06 (inactive).
In the case of `CCOC(=O)c1c(C)oc2ccc(OCC(=O)N(CC)CC)cc12`, the cell count in assay [1] stood at 422. Further, the inhibition in assay [1] was -1.7% (inactive); in assay [3] it was -63% (inactive); in [7] it was 8.2% (inactive); in assay [8], 7.27% (inactive). For the same molecule, in assay [2], the inhibition of aggregation was -2.3% (inactive). In addition, the nuclei count amounted to 95.5% in assay [2] and 104% in assay [3]. Further, the fluorescence slope was -0.449 (inactive) in [4] and 0.00589 (inactive) in [6]. In addition, the NADPH fluorescence slope in [5] is -1.9e-05 (inactive).
For `O=C(O)c1ccc(-n2nc(C(F)(F)F)c3c2-c2ccoc2CC3)cc1`, the cell count in assay [1] is 609. Moreover, the inhibition in [1] was -5.9% (inactive); in assay [3], -24.4% (inactive); in [7], 3.92% (inactive); in assay [8], -5.27% (inactive). In addition, the inhibition of aggregation in assay [2] is 5.8% (inactive). Further, the nuclei count stood at 96.1% in assay [2] and 90.9% in [3]. For the same molecule, the results for the fluorescence slope in assay [4] and in assay [6] were -0.492 (inactive) and 0.00488 (inactive), respectively. For the same molecule, the NADPH fluorescence slope in [5] was 2.6e-05 (inactive).
On to `Cc1ccccc1-c1nc(CN2CCC(C(=O)NCc3cccnc3)CC2)c(C)o1`, for which, in assay [1], the cell count stood at 349. Also, the inhibition was -2.3% (inactive) in assay [1], -149% (inactive) in [3], 7.42% (inactive) in [7] and 17.2% (inactive) in assay [8]. Further, in [2], the inhibition of aggregation is -3.7% (inactive). Further, the figures for the nuclei count in assay [2] and in assay [3] were 103% and 119%, respectively. The fluorescence slope is -0.476 (inactive) in [4] and 0.00551 (inactive) in assay [6]. In [5], the NADPH fluorescence slope is -0.000229 (inactive).
